# No end group written: not given here.
# What was measured:
# TRPV4 channel [1] = assay: Whole-cell patch clamp, GSK101-evoked TRPV4 currents in HEK293; format: cell-based; conditions: GSK101 0.3 μmol/L, extracellular; ∼25 °C
# Summary of the method: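 HEK293 cells were transiently transfected with TRPV4 by lipofection. Whole-cell voltage clamp was performed 24 h after transfection at ~25 °C; currents were filtered at 2 kHz and digitized at 10 kHz. Current was evoked by the TRPV4 activator GSK101, with GSK219 as the selective inhibitor. Test compound stock was freshly diluted in normal saline.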
# TRPV4 channel [2] = assay: Analgesia in homozygous Trpv4−/− mice, CFA pain; format: in vivo, mouse; conditions: 5 mg/kg, 2 h or 3 h post-injection; n = 4–5
# [3] = tested on: mice (conditioned place preference); assay: Conditioned place preference; format: in vivo, mouse; conditions: s.c.; morphine 10 mg/kg; P10581 2 μg/kg, 100 μL; n = 5
# Summary of the method: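 Two-chamber boxes (20 × 20 × 20 cm), one with vertical black-white stripes and one with horizontal stripes. Conditioning training was repeated for 4 days. On Day 5, 24 h after the final dose, mice were placed in the central chamber with free access to both chambers for 15 min. Score = time on the drug-paired side postconditioning minus preconditioning. Dosing was blinded.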
# [4] = tested on: rats (analgesic tolerance, CCI); assay: Chronic analgesic tolerance in CCI neuropathic pain; format: in vivo, rat
# TRPC1 and TRPC6 = conditions: MS channels in DRG neurons; ref [27]; cited from earlier work
# [5] = tested on: rats (mechanical hyperalgesia induced by Carr.); assay: Randall–Selitto test, carrageenan inflammatory pain, peptide given i.d.; format: in vivo, Sprague–Dawley rat
# Summary of the method: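 SD rats (180–220 g) received Carr. (1%, 5 μL) i.d. into the right hindpaw after baseline PWT. Test compound was given i.d. in 5 μL at the inflamed site 1.5 h after Carr. PWT was measured 2 h after dosing. AUC (g·min) was calculated per rat, and ΔPWT = PWT(post-drug) − PWT(pre-drug). Saline was the control. Dosing was blinded; mean ± SEM.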
# rats (thermal pain) = assay: Thermal laser test of hot pain; format: in vivo, rat; conditions: i.d. 1200 ng/kg, 5 μL; laser 52.5 ± 0.5 °C; n = 5
# [6] = tested on: stretch-activated cationic currents in mammalian astrocytes, cardiomyocytes, and the central nervous system; conditions: ref [23], [24], [25], [26]; cited from earlier work
# rats (cold pain) = assay: Cold plantar test; format: in vivo, rat; conditions: i.d. 1200 ng/kg, 5 μL; n = 5
# [7] = tested on: rats (mechanical hyperalgesia and neuropathic pain); conditions: ref [1], [27]; cited from earlier work
# Piezo1/Piezo2 channel = conditions: ref [63], [64]; cited from earlier work
compound,measurement,setting,value
CC(C)C[C@H](NC(=O)c1cc2ccccc2s1)C(=O)N1CCN(C(=O)[C@H](CO)NS(=O)(=O)c2ccc(Cl)cc2Cl)CC1 [GSK101],activation of TRPV4 current,TRPV4 channel [1],robust increase in the currents
CN1CC[C@]23c4c5ccc(O)c4O[C@H]2[C@@H](O)C=C[C@H]3[C@H]1C5 [morphine],anti-hyperalgesic effect of morphine in WT vs. Trpv4-deficient mice,TRPV4 channel [2],equally effective in the anti-hyperalgesic effects among wild-type and Trpv4-deficient mice
same,CPP preference score,[3],significantly increased CPP scores
same,loss of anti-hyperalgesic effect on repeated injection,"[4]; i.d. 5 mg/kg twice a day, CCI",completely lost its anti-hyperalgesic effect from Day 4
same,chronic tolerance after repeated injections,"[4]; i.d. twice a day, 9 days, from Day 8 after CCI, morphine 5 mg/kg, P10581 8 μg/kg",time-dependent decrease in PWT
"GsMTx4 (GCLEFWWKCNPNDDKCCRPKLKCSKLFKLCNFSF; ends and bridges not checked; cysteine pairing not given here; UniProt Q7YT39 47-80, looked up)",channel sensitivity to GsMTx4,TRPC1 and TRPC6,GsMTx4-sensitive
same,effect on PWT at low dose,"[5]; i.d. 0.6 μg/kg, 5 μL, n = 6",only a mild impact on PWT
same,IC50 for anti-hyperalgesic effect (ΔPWT),"[5]; i.d., 2 h after injection, Hill equation fit, n = 5 per group, mean ± SEM",689.3 ± 21.5 ng/kg
same,dose dependence of analgesic effect,"[5]; i.d., Fig. 1G",dose-dependent
same,"effect on paw withdrawal latency (PWL), hot pain",rats (thermal pain),did not change their PWL when compared to the saline group
same,inhibition of stretch-activated cationic currents,[6],inhibit stretch-activated cationic currents
same,"effect on PWL, cold pain",rats (cold pain),neither P10581 nor GsMTx4 at 1200 ng/kg (i.d. 5 μL) affected PWL following cold stimulus
same,reduction of mechanical hyperalgesia and neuropathic pain,[7],reduce mechanical hyperalgesia and neuropathic pain in rats
same,channel sensitivity to GsMTx4,Piezo1/Piezo2 channel,sensitive to GsMTx4
